Experimental data from ChEMBL document CHEMBL1137880, “Synthesis and GABA receptor potency of 3-thiomethyl-4-(hetero)aryl-5-amino-1-phenylpyrazoles” (Bioorg Med Chem Lett, 2004).

Assays:
[1] = molecular target: GABA-A receptor; anion channel (Mus musculus) (UniProt Q8BHJ7+P26048+Q8QZW7+P50571+Q9R0Y8+P22723+A2AMW3+P62812+Q9JLF1+P26049+P22933+Q9D6F4+P63080+P27681+P16305); assay: Ratio of binding affinity for mouse brain Gamma-aminobutyric acid receptor and housefly Gamma-aminobutyric acid receptor
[2] = system: GABA-A receptor; anion channel; assay: In vitro insecticidal activity as inhibition of [3H]EBOB binding to Gamma-aminobutyric acid GABA-A receptor of housefly neuronal membranes; IA denotes inactive; set-up: species or system Musca domestica
[3] = In vivo percent mortality of housefly at 100 mM was determined using contact assay; assay type: ADME, organism-based; conditions: Musca domestica, topical
[4] = In vivo percent mortality of cyclodiene resistant mixed homozygous and heterozygous NC fleas at 100 mM was determined using contact assay; assay type: ADME, organism-based; conditions: Pulicinae
Outline: (§1)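 Cat fleas were exposed by contact at 100 mM. The strains were chosen as genetic variants for the cyclodiene resistance allele, to compare insecticidal activity across them. The read-out was percent mortality.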

[5] = In vivo percent mortality of cyclodiene resistant allele-homozygous CO fleas at 100 mM was determined using contact assay; assay type: ADME, organism-based; conditions: Pulicinae; outline: as §1
[6] = system: GABA-A receptor; anion channel; assay: In vitro insecticidal activity as inhibition of [3H]EBOB binding to Gamma-aminobutyric acid GABA-A receptor of housefly neuronal membranes; NI denotes negative inhibition; set-up: species or system Musca domestica

## CSc1nn(-c2c(Cl)cc(C(F)(F)F)cc2Cl)c(N)c1-c1ccc(Cl)s1
[1]
  Selectivity: 434

## CSc1nn(-c2c(Cl)cc(C(F)(F)F)cc2Cl)c(N)c1-c1cc(C(F)(F)F)cc(C(F)(F)F)c1
[1]
  Selectivity: 12

## CSc1nn(-c2c(Cl)cc(C(F)(F)F)cc2Cl)c(N)c1-c1ccc(C)s1
[2]
  IC50: Not Active

## CSc1nn(-c2c(Cl)cc(C(F)(F)F)cc2Cl)c(N)c1Cl
[3]
  mortality at 100000 µM: 92.8%
[1]
  Selectivity: 210
[4]
  mortality at 100000 µM: 3.3%
[5]
  mortality at 100000 µM: 32.3%

## COc1ccc(-c2c(SC)nn(-c3c(Cl)cc(C(F)(F)F)cc3Cl)c2N)cc1
[1]
  Selectivity: 180

## COc1ccc(-c2c(SC)nn(-c3c(Cl)cc(C(F)(F)F)cc3Cl)c2N)cc1OC
[1]
  Selectivity: 2000

## CSc1nn(-c2c(Cl)cc(C(F)(F)F)cc2Cl)c(N)c1-c1ccccc1C
[3]
  mortality at 100000 µM: 9.6%
[1]
  Selectivity: 400
[4]
  mortality at 100000 µM: 0%
[5]
  mortality at 100000 µM: 60.8%

## COc1cccc(-c2c(SC)nn(-c3c(Cl)cc(C(F)(F)F)cc3Cl)c2N)c1
[1]
  Selectivity: 346

## CSc1nn(-c2c(Cl)cc(C(F)(F)F)cc2Cl)c(N)c1C#N
[1]
  Selectivity: 500

## CSc1nn(-c2c(Cl)cc(C(F)(F)F)cc2Cl)c(N)c1-c1ccccc1C(F)(F)F
[3]
  mortality at 100000 µM: 3.9%
[1]
  Selectivity: 6000
[4]
  mortality at 100000 µM: 0%
[5]
  mortality at 100000 µM: 58.7%

## CCOC(=O)c1c(SC)nn(-c2c(Cl)cc(C(F)(F)F)cc2Cl)c1N
[1]
  Selectivity: 400

## CSc1nn(-c2c(Cl)cc(C(F)(F)F)cc2Cl)c(N)c1-c1cnccn1
[3]
  mortality at 100000 µM: 0%
[1]
  Selectivity: 45
[4]
  mortality at 100000 µM: 89.9%
[5]
  mortality at 100000 µM: 77.4%

## CSc1nn(-c2c(Cl)cc(C(F)(F)F)cc2Cl)c(N)c1-c1cncnc1
[6]
  IC50: Not Active

## CSc1nn(-c2c(Cl)cc(C(F)(F)F)cc2Cl)c(N)c1-c1ccccn1
[2]
  IC50: Not Active

## CSc1nn(-c2c(Cl)cc(C(F)(F)F)cc2Cl)c(N)c1Br
[1]
  Selectivity: 2500

## CSc1nn(-c2c(Cl)cc(C(F)(F)F)cc2Cl)c(N)c1-c1ccsc1
[2]
  IC50: Not Active

## CSc1nn(-c2c(Cl)cc(C(F)(F)F)cc2Cl)c(N)c1-c1nc(C)no1
[3]
  mortality at 100000 µM: 95.4%
[1]
  Selectivity: 9
[4]
  mortality at 100000 µM: 0%
[5]
  mortality at 100000 µM: 0%

## CSc1nn(-c2c(Cl)cc(C(F)(F)F)cc2Cl)c(N)c1-c1ccc(Cl)cc1
[2]
  IC50: Not Active

## CSc1cc(N)n(-c2c(Cl)cc(C(F)(F)F)cc2Cl)n1
[3]
  mortality at 100000 µM: 42.4%
[1]
  Selectivity: 250
[4]
  mortality at 100000 µM: 0%
[5]
  mortality at 100000 µM: 4.4%

## CSc1nn(-c2c(Cl)cc(C(F)(F)F)cc2Cl)c(N)c1-c1cccc(C(F)(F)F)c1
[1]
  Selectivity: 5

## CSc1nn(-c2c(Cl)cc(C(F)(F)F)cc2Cl)c(N)c1-c1ccc(Br)cc1
[2]
  IC50: Not Active

## CSc1nn(-c2c(Cl)cc(C(F)(F)F)cc2Cl)c(N)c1-c1cc(C)cs1
[2]
  IC50: Not Active

## CSc1ccccc1-c1c(SC)nn(-c2c(Cl)cc(C(F)(F)F)cc2Cl)c1N
[2]
  IC50: Not Active

## COc1cc(-c2c(SC)nn(-c3c(Cl)cc(C(F)(F)F)cc3Cl)c2N)cc(OC)c1OC
[2]
  IC50: Not Active

## CSc1nn(-c2c(Cl)cc(C(F)(F)F)cc2Cl)c(N)c1-c1cccs1
[1]
  Selectivity: 44

## CSc1nn(-c2c(Cl)cc(C(F)(F)F)cc2Cl)c(N)c1-c1cccc(Cl)c1
[1]
  Selectivity: 31

## CSc1nn(-c2c(Cl)cc(C(F)(F)F)cc2Cl)c(N)c1-c1ccc(F)cc1
[1]
  Selectivity: 20

## CSc1nn(-c2c(Cl)cc(C(F)(F)F)cc2Cl)c(N)c1-c1ccc(C(C)C)cc1
[2]
  IC50: Not Active

## CSc1nn(-c2c(Cl)cc(C(F)(F)F)cc2Cl)c(N)c1-c1cccc(C(C)C)c1
[2]
  IC50: Not Active

## CSc1nn(-c2c(Cl)cc(C(F)(F)F)cc2Cl)c(N)c1C(=O)O
[1]
  Selectivity: 45

## CSc1nn(-c2c(Cl)cc(C(F)(F)F)cc2Cl)c(N)c1-c1ccncc1
[2]
  IC50: Not Active

## CSc1nn(-c2c(Cl)cc(C(F)(F)F)cc2Cl)c(N)c1-c1cccnc1
[2]
  IC50: Not Active

## C#Cc1c(SC)nn(-c2c(Cl)cc(C(F)(F)F)cc2Cl)c1N
[3]
  mortality at 100000 µM: 80.1%
[1]
  Selectivity: > 10000
[4]
  mortality at 100000 µM: 0%
[5]
  mortality at 100000 µM: 2.2%

## CSc1nn(-c2c(Cl)cc(C(F)(F)F)cc2Cl)c(N)c1-c1ccc(C(C)=O)s1
[1]
  Selectivity: 25

## CSc1nn(-c2c(Cl)cc(C(F)(F)F)cc2Cl)c(N)c1-c1ccc(C#N)cc1
[1]
  Selectivity: 666

## CSc1nn(-c2c(Cl)cc(C(F)(F)F)cc2Cl)c(N)c1I
[1]
  Selectivity: 43

## CSc1nn(-c2c(Cl)cc(C(F)(F)F)cc2Cl)c(N)c1-c1ccccc1
[1]
  Selectivity: 4

## COc1ccc(-c2c(SC)nn(-c3c(Cl)cc(C(F)(F)F)cc3Cl)c2N)c(OC)c1
[1]
  Selectivity: 49

## CSc1nn(-c2c(Cl)cc(C(F)(F)F)cc2Cl)c(N)c1-c1ccccc1F
[2]
  IC50: Not Active

## CSc1nn(-c2c(Cl)cc(C(F)(F)F)cc2Cl)c(N)c1-c1ccc(C)cc1
[1]
  Selectivity: 66

## CSc1nn(-c2c(Cl)cc(C(F)(F)F)cc2Cl)c(N)c1-c1ccc(F)c(Cl)c1
[1]
  Selectivity: 4

## CSc1nn(-c2c(Cl)cc(C(F)(F)F)cc2Cl)c(N)c1-c1cccc(C(C)(C)C)c1
[2]
  IC50: Not Active

## CSc1nn(-c2c(Cl)cc(C(F)(F)F)cc2Cl)c(N)c1-c1ccc2c(c1)OCO2
[3]
  mortality at 100000 µM: 27.6%
[1]
  Selectivity: 64
[4]
  mortality at 100000 µM: 0%
[5]
  mortality at 100000 µM: 1.4%

## CSc1ccc(-c2c(SC)nn(-c3c(Cl)cc(C(F)(F)F)cc3Cl)c2N)cc1
[1]
  Selectivity: 230
